Data: ChEMBL document CHEMBL1124846, “Synthesis, antiproliferative, and antiviral activity of certain 4-substituted and 4,5-disubstituted 7-[(1,3-dihydroxy-2-propoxy)methyl]pyrrolo[2,3-d]pyrimidines” (J Med Chem, 1990)
Where “and” joins values, the source holds several entries; their conditions need not be identical. Equal values may be shown once.

Experiments:
[1] = system: Neoplastic cell line; assay: Cytotoxic activity against KB cells.; assay type: cell-based; details: Homo sapiens
In short: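 KB cells (human oral epidermoid carcinoma) grown in MEM(H) with 5% FBS. Compound effect on incorporation of radiolabelled precursors into DNA, RNA and protein was measured. IC50s came from linear regression of percent inhibition against log concentration, and the three IC50s were averaged.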

[2] = system: Human alphaherpesvirus 1; assay: Inhibition of herpes simplex virus (HSV-1) in plaque reduction assay; assay type: functional, organism-based
In short: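 HSV-1 S-148 strain plaque reduction in BSC-1 monkey kidney monolayers, with about 100 PFU inoculum and compound dissolved in the overlay medium. IC50 came from linear regression of percent inhibition against log concentration, with a positive control in each set.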

[3] = system: L1210; assay: In vitro inhibition of L1210 cell growth to half of the control rate; assay type: functional, cell-based; details: Mus musculus
In short: (§1)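 Murine L1210 leukemia cells in static suspension culture in Fischer's medium with compound for 4 days. Growth rate is the ratio of control to treated population doubling time; where the rate changed, the final rate was used. IC50 is the concentration giving 50% of control growth rate; single-concentration value at 100 μM.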

[4] = Cytotoxic activity against BSC cells; assay type: cell-based; details: Cercopithecidae
In short: (§2)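 Cytotoxicity was scored visually in uninfected HFF or BSC-1 monolayers within the plaque-reduction assays. Drug-induced cytopathology was read at 35- and 60-fold magnification on a 0 to 4+ scale on the day plaques were stained and counted.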

[5] = system: Human alphaherpesvirus 1; assay: Inhibition of herpes simplex virus (HSV-1) in yield reduction assay; assay type: functional, organism-based
[6] = system: L1210; assay: In vitro inhibition of L1210 cell growth.; assay type: functional, Mus musculus; set-up: concentration or dose not given beside the values; in short: as §1
[7] = system: Human betaherpesvirus 5; assay: Inhibition of human cytomegalovirus (HCMV) in plaque reduction assay; assay type: functional, organism-based
In short: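 HCMV Towne strain (plaque-purified P0) plaque reduction in HFF monolayers in MEM(E) with 10% FBS. Inoculum held about 50 PFU, with compound dissolved in the overlay medium. IC50 came from linear regression of percent inhibition against log concentration, with ganciclovir or acyclovir positive controls in every set; two to five experiments.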

[8] = Cytotoxic activity against HFF cells.; assay type: cell-based; details: Homo sapiens; in short: as §2

## Nc1ncnc2c1c(Cl)cn2COC(CO)CO
[1]
  IC50: > 100 µM
[2]
  IC50: 16 µM
[3]
  IC50: 2.3 µM
[4]
  IC50: > 100 µM
[5]
  IC90: 22 µM
[6]
  Activity: 6%
[7]
  IC50: 8 µM
[7]; Human betaherpesvirus 5
  IC50: 9.8 µM
[8]
  IC50: > 100 µM

## Nc1ncnc2c1c(I)cn2COC(CO)CO
[2]
  IC50: 4 µM
[3]
  IC50: 2.8 µM
[6]
  Activity: 6%
[7]
  IC50: 3.1 µM and 0.9 µM
[8]
  IC50: > 100 µM

## CCNc1ncnc2c1c(Cl)cn2COC(CO)CO
[2]
  IC50: > 100 µM
[3]
  IC50: > 100 µM
[4]
  IC50: > 100 µM
[6]
  Activity: 78%
[7]; Human betaherpesvirus 5
  IC50: 100 µM
[8]
  IC50: > 100 µM

## OCC(CO)OCn1cc(Br)c2c(NO)ncnc21
[1]
  IC50: 320 µM
[2]
  IC50: 2.9 µM
[3]
  IC50: 3.7 µM
[5]
  IC90: > 100 µM
[6]
  Activity: 0%
[7]
  IC50: 1.2 µM and 10 µM
[8]
  IC50: > 100 µM
